Source: PubChem BioAssay (Broad Institute)
The list is not random: actives were taken first. Their share in the collection is about 2.5%.
miR122 inh – miR-122 Renilla sensor signal increase in Huh7, primary screen, miR-122 inhibitor project, cell-based, single point, plate reader. Huh7 miR-122 Renilla luciferase sensor, 48 h; neutral wells = 0, positive control = 100. activation (reporter increase), % at 12.5 µM. 340,000 tested, 0.3% active. AID 602342, 2012;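 active = mean replicate activation score at least 90 and every replicate individually at or above 90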;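 note: higher luciferase means less miR-122 activity so hits act as miR-122 inhibitors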
SIRT5 inh – SIRT5 desuccinylase inhibitors, primary screen, biochemical, fluorescence imaging, single point, set 5; Purified SirT5, succinyl-peptide AMC, trypsin-coupled fluorescence; inhibition, % at 15 µM; 330,000 tested, 1.1% active; AID 652115, 2013; in the data active = inhibition above about 15%
Target sequence (Q9NXA8 whole entry, looked up): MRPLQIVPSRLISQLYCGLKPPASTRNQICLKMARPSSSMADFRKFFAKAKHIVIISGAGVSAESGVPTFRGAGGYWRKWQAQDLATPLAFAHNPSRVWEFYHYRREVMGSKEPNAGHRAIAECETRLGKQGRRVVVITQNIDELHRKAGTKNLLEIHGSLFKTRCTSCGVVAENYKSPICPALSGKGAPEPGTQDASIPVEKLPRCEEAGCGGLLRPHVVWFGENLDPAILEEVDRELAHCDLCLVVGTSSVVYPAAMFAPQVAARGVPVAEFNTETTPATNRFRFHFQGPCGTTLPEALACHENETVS
S100A4 MyoIIA – inhibitors of S100A4-myosin IIA peptide binding, primary screen, biochemical, fluorescence polarization, TAMRA-MyoIIA peptide; inhibition, % at 10.7 µM; AID 652163, 2013; 360,000 tested, 0.14% active;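 active = mean inhibition of at least 70% across replicates, with every replicate also reaching that level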
Target sequence (P26447 whole entry, looked up): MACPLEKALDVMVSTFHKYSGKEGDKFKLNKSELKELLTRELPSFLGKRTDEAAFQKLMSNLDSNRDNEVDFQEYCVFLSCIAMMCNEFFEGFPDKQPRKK
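Compound dosing: one dose per compound; test system: human S100A4 monomer with TAMRA-labelled myosin IIA peptide; probe or stimulus: TAMRA-labelled myosin IIA heavy-chain peptide probe, 5 nM; medium: HEPES buffer with Ca2+, pH 7.2; schedule: 5 min incubation before reading; benchmarks: neutral control DMSO, positive control TFP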
FGF22 binding – binders of human FGF22 protein, primary screen, FGF22 synaptogenesis inhibitor project, biophysical, thermal shift, single point; 340,000 tested, 1.5% active; AID 651658, 2012; activity (Tm shift, normalised), % at 9.99 µM; recombinant FGF22 thermal shift, SYPRO orange fluorescence; percent of sucrose octasulfate shift, DMSO zero; Fibroblast growth factor 22 (Homo sapiens), Q9HCT0;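 active = mean Tm shift, scaled 0 neutral to 100 positive control, at about 1.3% or above, every replicate too, limit read from the data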
E-sel inducer – E-selectin induction in HUVECs, primary screen, imaging, HUVEC, immunofluorescence imaging, single point; normalized: neutral wells 0, TNF-alpha wells 100; AID 686992, 2013; activation, % at 7.58 µM; 260,000 tested, 0.37% active; P16581;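 active = mean E-selectin-positive cell signal at least 10% of the positive control, reached in at least 60% of replicates, without over 20% cell loss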
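Test system – human umbilical vein endothelial cells (HUVEC), E-selectin induction · Input – 3,000 HUVEC seeded per well · Buffer or medium – EGM-2, gelatin · Compound dosing – single-point compound dose · Detection – immunofluorescence imaging · Measure – percent E-selectin-positive cells · Controls – TNF-alpha high, DMSO low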
Hits are given with their value; 0 = inactive; - = not tested or not shown; ! = not active in a repeat.

SMILES	miR122 inh	SIRT5 inh	S100A4 MyoIIA	FGF22 binding	E-sel inducer
CC(=O)Nc1ccc(S(=O)(=O)N2CCN(c3ccccn3)CC2)cc1	0	-	-	-	-
[O-][N+](=Cc1ccccc1)CC1(O)CCCCC1	0	-	0	43	0
CC(=O)c1ccc(-n2nnnc2SCC(=O)Nc2sc(C)c(C)c2C#N)cc1	-	0	0	44	-
C[C@H](NC(=O)C[C@H]1CC[C@H](NS(=O)(=O)c2cccc(F)c2)[C@@H](CO)O1)c1ccccc1	-	0	0	0	0
Cc1ccc2nc(-c3cccs3)oc(=O)c2c1	0	0	0	43.4	0
CCCOP(=O)(c1ccc(N(C)C)cc1)C(Nc1ccccc1)c1ccc(N(C)C)cc1 (centres undefined)	0	29	0	0	0
CCN(CC)Cc1oc(CO)cc(=O)c1O	0	0	0	43	0
COc1cccc(OCc2nnc(-c3cccs3)o2)c1	0	0	0	43	0
C/C=C/c1ccc([C@H]2[C@@H](CO)N(CC3CCCCC3)[C@@H]2CNC(C)C)cc1	-	19.5	0	-	0
C[C@@H]1CN([C@H](C)CO)C(=O)c2cc(-c3ccncc3)cnc2O[C@@H]1CN(C)C(=O)C1CCC1	0	-	-	-	0
O=C(C[C@@H]1C[C@@H]2c3cc(NS(=O)(=O)c4ccc(F)cc4)ccc3O[C@@H]2[C@H](CO)O1)NCc1ccc(Oc2ccccc2)cc1	0	0	0	0	0
O=C(/C=C/c1ccccc1Cl)N1CCOCC1	0	0	0	0	0
COc1ccccc1NS(=O)(=O)c1cc(N/C(=N/S(=O)(=O)c2ccccc2)c2ccc(F)cc2)ccc1Cl	117	0	0	0	0
Cc1ccnc(NC(=O)CCCOc2cc(=O)n(C)c3ccccc23)c1	183!	0	0	0	0
CCOc1cc(/C=N/Nc2nc(N3CCCCC3)nc(N3CCCCC3)n2)ccc1OC(=O)c1ccco1	0	0	0	43	0
C[C@H]1CCCCO[C@@H](CN(C)C(=O)Nc2ccccc2)[C@@H](C)CN([C@@H](C)CO)C(=O)c2cc(NC(=O)c3ccccc3)ccc2O1	0	0	0	0	-
O=C(C[C@H]1C[C@H]2c3cc(NC(=O)Cc4ccncc4)ccc3O[C@H]2[C@H](CO)O1)NCc1ccccn1	0	0	96.3	-	0
CCC(=O)N[C@@H]1CC[C@H](CC(=O)NCc2ccc(OC)cc2)O[C@H]1CO	-	0	0	0	0
COc1cccc(C(O)c2ncc(-c3cccc(F)c3)[nH]2)c1 (centres undefined)	113.5	0	0	0	0
Cc1cc2ccccc2nc1SCC(=O)NC1CCCCC1	-	0	0	0	-
CO[C@@H]1CN(C)C(=O)c2cc(NC(=O)Nc3cccc(F)c3)ccc2OC[C@H](C)N(C(=O)C2CC2)C[C@@H]1C	0	-	-	-	0
COc1ccc(C(=O)Nc2cccc(C(=O)N/N=C/c3ccc(OC)cc3OC)c2)cc1	-	0	0	0	-
CCNC(=O)C[C@@H]1CC[C@@H]2[C@@H](COc3ccc(NC(=O)Nc4ccc(Cl)cc4)cc3C(=O)N2C)O1	0	0	0	0	0
C[C@@H]1CN([C@@H](C)CO)C(=O)c2cc(NS(=O)(=O)c3ccc(F)cc3)ccc2O[C@@H](C)CCCCO[C@H]1CN(C)CC1CCCCC1	0	0	0	0	0
O=C(NC1CCCCC1)C1CCC(=O)N(C2CC2)C1 (centres undefined)	0	0	0	0	-
SMILES	miR122 inh	SIRT5 inh	S100A4 MyoIIA	FGF22 binding	E-sel inducer
O=S(=O)(N[C@H]1CC[C@@H](CCn2cc(-c3cccc(F)c3)nn2)O[C@H]1CO)c1ccc(F)cc1	-	0	0	0	0
C[C@@H]1CCCCO[C@H](CN(C)CC2CC2)[C@H](C)CN([C@@H](C)CO)C(=O)c2cc(NS(=O)(=O)c3cn(C)cn3)ccc2O1	0	0	0	0	0
COc1cccc(C(=O)Nc2ccc(NC(=O)c3ccco3)nc2)c1	0	-	-	-	-
O=C(CSc1nc2ccsc2c(=O)n1CC1CCC(C(=O)O)CC1)c1ccc(Cl)cc1 (centres undefined)	-	16.1	0	0	-
C[C@H](CO)N1C[C@H](C)[C@H](CN(C)Cc2ccc(C(=O)Nc3ccccc3N)cc2)Oc2c(NC(=O)C3CCOCC3)cccc2C1=O	0	0	0	0	0
COc1ccc2c3c([nH]c2c1)[C@@H](CO)N(CC1CC1)CC31CCN(C(=O)NC2CCCC2)CC1	-	-	0	0	0
